Reference: ChEMBL document CHEMBL4715736, “Identification of anticancer agents based on the thieno[2,3-b]pyridine and 1H-pyrazole molecular scaffolds” (2016)

Tests used:
Format in all cases: functional
SNB-75 [1] = experiment: Growth inhibition of human SNB-75 cells incubated for 48 hrs by sulforhodamine B assay
Summary of the method: (§1)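 NCI DTP 60-line human tumour panel. Dose-response curves were run only for ligands active in the initial 10 µM screen. GI50 (concentration giving 50% of maximal inhibition of proliferation) and TGI (concentration giving total growth inhibition) were derived from these curves.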

NCI-H522 [2] = experiment: Growth inhibition of human NCI-H522 cells incubated for 48 hrs by sulforhodamine B assay
Summary of the method: (§2)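 NCI60 panel at the NCI Developmental Therapeutics Program. Only compounds active in the 10 µM screen went to dose-response testing. GI50, the concentration giving 50% of maximal inhibition of proliferation, and TGI, the concentration giving total growth inhibition, were derived from the dose-response curves.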

SN12C [3] = experiment: Growth inhibition of human SN12C cells assessed as cell growth at 0.01 uM incubated for 48 hrs by sulforhodamine B assay relative to control; conditions: read-out: Activity
SF-268 [4] = experiment: Growth inhibition of human SF-268 cells assessed as cell growth at 0.01 uM incubated for 48 hrs by sulforhodamine B assay relative to control; conditions: read-out: Activity
786-0 = experiment: Growth inhibition of human 786-0 cells assessed as cell growth at 0.1 uM incubated for 48 hrs by sulforhodamine B assay relative to control; conditions: read-out: Activity
Summary of the method: (§3)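 NCI Developmental Therapeutics Program NCI60 panel. Compounds that were active in the 10 µM one-dose screen went on to dose–response testing. Growth at each concentration is expressed relative to untreated control (100%). GI50 (concentration giving 50% of maximal inhibition of proliferation) and TGI (concentration giving total growth inhibition) were derived from the curves.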

SR = experiment: Growth inhibition of human SR cells incubated for 48 hrs by sulforhodamine B assay; summary of the method: as §1
MDA-MB-435 [5] = experiment: Growth inhibition of human MDA-MB-435 cells assessed as cell growth at 1 uM incubated for 48 hrs by sulforhodamine B assay relative to control; conditions: read-out: Activity
RXF 393 = experiment: Growth inhibition of human RXF 393 cells assessed as cell growth at 100 uM incubated for 48 hrs by sulforhodamine B assay relative to control; conditions: read-out: Activity
SW-620 = experiment: Growth inhibition of human SW-620 cells incubated for 48 hrs by sulforhodamine B assay; summary of the method: as §1
K562 = experiment: Growth inhibition of human K562 cells incubated for 48 hrs by sulforhodamine B assay; summary of the method: as §2
TK-10 = experiment: Growth inhibition of human TK-10 cells assessed as cell growth at 0.1 uM incubated for 48 hrs by sulforhodamine B assay relative to control; conditions: read-out: Activity
HCT-15 = experiment: Growth inhibition of human HCT-15 cells assessed as cell growth at 1 uM incubated for 48 hrs by sulforhodamine B assay relative to control; conditions: read-out: Activity
UACC-62 = experiment: Growth inhibition of human UACC-62 cells assessed as cell growth at 1 uM incubated for 48 hrs by sulforhodamine B assay relative to control; conditions: read-out: Activity
SNB-75 [6] = experiment: Growth inhibition of human SNB-75 cells assessed as cell growth at 100 uM incubated for 48 hrs by sulforhodamine B assay relative to control; conditions: read-out: Activity
NCI/ADR-RES = experiment: Growth inhibition of human NCI/ADR-RES cells assessed as cell growth at 100 uM incubated for 48 hrs by sulforhodamine B assay relative to control; conditions: read-out: Activity
UO-31 [7] = experiment: Growth inhibition of human UO-31 cells assessed as cell growth at 0.01 uM incubated for 48 hrs by sulforhodamine B assay relative to control; conditions: read-out: Activity
HCT-116 = experiment: Growth inhibition of human HCT-116 cells incubated for 48 hrs by sulforhodamine B assay; summary of the method: as §2
NCI-H226 = experiment: Growth inhibition of human NCI-H226 cells assessed as cell growth at 0.01 uM incubated for 48 hrs by sulforhodamine B assay relative to control; conditions: read-out: Activity
MDA-MB-435 [8] = experiment: Growth inhibition of human MDA-MB-435 cells assessed as cell growth at 0.1 uM incubated for 48 hrs by sulforhodamine B assay relative to control; conditions: read-out: Activity
NCI-H522 [9] = experiment: Growth inhibition of human NCI-H522 cells assessed as cell growth at 1 uM incubated for 48 hrs by sulforhodamine B assay relative to control; conditions: read-out: Activity
IGROV-1 = experiment: Growth inhibition of human IGROV-1 cells assessed as cell growth at 0.01 uM incubated for 48 hrs by sulforhodamine B assay relative to control; conditions: read-out: Activity
BT-549 = experiment: Growth inhibition of human BT-549 cells assessed as cell growth at 100 uM incubated for 48 hrs by sulforhodamine B assay relative to control; conditions: read-out: Activity
U-251 = experiment: Growth inhibition of human U-251 cells assessed as cell growth at 0.1 uM incubated for 48 hrs by sulforhodamine B assay relative to control; conditions: read-out: Activity
OVCAR-3 = experiment: Growth inhibition of human OVCAR-3 cells incubated for 48 hrs by sulforhodamine B assay; conditions: for CC50: read-out: LC50 (the source's name); summary of the method: as §1
SK-MEL-5 = experiment: Growth inhibition of human SK-MEL-5 cells assessed as cell growth at 0.1 uM incubated for 48 hrs by sulforhodamine B assay relative to control; conditions: read-out: Activity
UO-31 [10] = experiment: Growth inhibition of human UO-31 cells assessed as cell growth at 1 uM incubated for 48 hrs by sulforhodamine B assay relative to control; conditions: read-out: Activity
KM12 = experiment: Growth inhibition of human KM12 cells assessed as cell growth at 0.01 uM incubated for 48 hrs by sulforhodamine B assay relative to control; conditions: read-out: Activity
COLO 205 = experiment: Growth inhibition of human COLO 205 cells assessed as cell growth at 100 uM incubated for 48 hrs by sulforhodamine B assay relative to control; conditions: read-out: Activity; summary of the method: as §3
SF-539 = experiment: Growth inhibition of human SF-539 cells assessed as cell growth at 1 uM incubated for 48 hrs by sulforhodamine B assay relative to control; conditions: read-out: Activity
HOP-62 = experiment: Growth inhibition of human HOP-62 cells assessed as cell growth at 1 uM incubated for 48 hrs by sulforhodamine B assay relative to control; conditions: read-out: Activity
MDA-MB-468 = experiment: Growth inhibition of human MDA-MB-468 cells assessed as cell growth at 1 uM incubated for 48 hrs by sulforhodamine B assay relative to control; conditions: read-out: Activity
SF-268 [11] = experiment: Growth inhibition of human SF-268 cells assessed as cell growth at 0.1 uM incubated for 48 hrs by sulforhodamine B assay relative to control; conditions: read-out: Activity
SN12C [12] = experiment: Growth inhibition of human SN12C cells assessed as cell growth at 0.1 uM incubated for 48 hrs by sulforhodamine B assay relative to control; conditions: read-out: Activity
NCI-H23 = experiment: Growth inhibition of human NCI-H23 cells assessed as cell growth at 100 uM incubated for 48 hrs by sulforhodamine B assay relative to control; conditions: read-out: Activity
RPMI-8226 = experiment: Growth inhibition of human RPMI-8226 cells assessed as cell growth at 1 uM incubated for 48 hrs by sulforhodamine B assay relative to control; conditions: read-out: Activity

## Nc1c(C(=O)Nc2ccccc2)sc2nc3c(cc12)CN(Cc1ccccc1)CC3
SNB-75 [1]
  GI50: 1.32 µM
  TGI: 3.5 µM
NCI-H522 [2]
  GI50: 32.5 µM
  LC50: > 100 µM
  TGI: > 100 µM
SN12C [3]
  growth at 0.01 µM: 94%
SF-268 [4]
  growth at 0.01 µM: 91%
786-0
  growth at 0.1 µM: 90%
SR
  GI50: 13.1 µM
  LC50: > 100 µM
  TGI: > 100 µM
MDA-MB-435 [5]
  growth at 1 µM: 68%
RXF 393
  growth at 100 µM: -5%
SW-620
  GI50: 20.8 µM
  LC50 (concentration killing 50% of cells): > 100 µM
  TGI: > 100 µM
K562
  GI50: 9.1 µM
  LC50 (concentration killing 50% of cells): > 100 µM
  TGI: > 100 µM
TK-10
  growth at 0.1 µM: 96%
HCT-15
  growth at 1 µM: 94%
UACC-62
  growth at 1 µM: 89%
SNB-75 [6]
  growth at 100 µM: -49%
NCI/ADR-RES
  growth at 100 µM: 29%
UO-31 [7]
  growth at 0.01 µM: 80%
HCT-116
  GI50: 11 µM
  LC50 (concentration killing 50% of cells): > 100 µM
  TGI: > 100 µM
NCI-H226
  growth at 0.01 µM: 98%
MDA-MB-435 [8]
  growth at 0.1 µM: 85%
NCI-H522 [9]
  growth at 1 µM: 91%
IGROV-1
  growth at 0.01 µM: 95%
BT-549
  growth at 100 µM: -2%
U-251
  growth at 0.1 µM: 98%
OVCAR-3
  GI50: 11.4 µM
  TGI: > 100 µM
  CC50: > 100 µM
SK-MEL-5
  growth at 0.1 µM: 100%
UO-31 [10]
  growth at 1 µM: 83%
KM12
  growth at 0.01 µM: 100%
COLO 205
  growth at 100 µM: 23%
SF-539
  growth at 1 µM: 83%
HOP-62
  growth at 1 µM: 88%
MDA-MB-468
  growth at 1 µM: 87%
SF-268 [11]
  growth at 0.1 µM: 99%
SN12C [12]
  growth at 0.1 µM: 94%
NCI-H23
  growth at 100 µM: 24%
RPMI-8226
  growth at 1 µM: 93%

## CN1CCc2nc3sc(C(N)=O)c(N)c3c(-c3cccs3)c2C1
SNB-75 [1]
  GI50: 2.81 µM
  LC50: > 100 µM
  TGI: 8.03 µM
NCI-H522 [2]
  GI50: 2.91 µM
  LC50: > 100 µM
  TGI: 17.8 µM
SN12C [3]
  growth at 0.01 µM: 98%
SF-268 [4]
  growth at 0.01 µM: 106%
786-0
  growth at 0.1 µM: 99%
SR
  GI50: 1.8 µM
  LC50: > 100 µM
  TGI: 7.31 µM
MDA-MB-435 [5]
  growth at 1 µM: 90%
RXF 393
  growth at 100 µM: -46%
SW-620
  GI50: 4.02 µM
  LC50 (concentration killing 50% of cells): > 100 µM
  TGI: > 100 µM
K562
  GI50: 4.99 µM
  LC50 (concentration killing 50% of cells): > 100 µM
  TGI: > 100 µM
TK-10
  growth at 0.1 µM: 99%
HCT-15
  growth at 1 µM: 93%
UACC-62
  growth at 1 µM: 93%
SNB-75 [6]
  growth at 100 µM: -40%
UO-31 [7]
  growth at 0.01 µM: 97%
HCT-116
  GI50: 2.31 µM
  LC50 (concentration killing 50% of cells): > 100 µM
  TGI: > 100 µM
NCI-H226
  growth at 0.01 µM: 93%
MDA-MB-435 [8]
  growth at 0.1 µM: 95%
NCI-H522 [9]
  growth at 1 µM: 86%
IGROV-1
  growth at 0.01 µM: 111%
BT-549
  growth at 100 µM: -8%
U-251
  growth at 0.1 µM: 98%
OVCAR-3
  GI50: 2.16 µM
  TGI: 6.23 µM
  CC50: > 100 µM
SK-MEL-5
  growth at 0.1 µM: 91%
UO-31 [10]
  growth at 1 µM: 95%
KM12
  growth at 0.01 µM: 103%
COLO 205
  growth at 100 µM: -60%
SF-539
  growth at 1 µM: 90%
HOP-62
  growth at 1 µM: 102%
MDA-MB-468
  growth at 1 µM: 77%
SF-268 [11]
  growth at 0.1 µM: 110%
SN12C [12]
  growth at 0.1 µM: 93%
NCI-H23
  growth at 100 µM: -30%
RPMI-8226
  growth at 1 µM: 119%
